# Compound activity (PubChem)
# Arbovirus inh = blocks arbovirus infection | arbovirus infection cell-based antiviral screen | inhibition, % at 10 µM | hit rate 0.37% among 200,000 | AID 1251; in the data active = inhibition above about 30%
# PKD1 inh = PKD1 (human) kinase inhibition; hit rate 0.056% among 200,000; PKD1 kinase fluorescence polarization assay; Q15139; inhibition, % (test concentration not listed)
# Target sequence (Q15139 whole entry, looked up): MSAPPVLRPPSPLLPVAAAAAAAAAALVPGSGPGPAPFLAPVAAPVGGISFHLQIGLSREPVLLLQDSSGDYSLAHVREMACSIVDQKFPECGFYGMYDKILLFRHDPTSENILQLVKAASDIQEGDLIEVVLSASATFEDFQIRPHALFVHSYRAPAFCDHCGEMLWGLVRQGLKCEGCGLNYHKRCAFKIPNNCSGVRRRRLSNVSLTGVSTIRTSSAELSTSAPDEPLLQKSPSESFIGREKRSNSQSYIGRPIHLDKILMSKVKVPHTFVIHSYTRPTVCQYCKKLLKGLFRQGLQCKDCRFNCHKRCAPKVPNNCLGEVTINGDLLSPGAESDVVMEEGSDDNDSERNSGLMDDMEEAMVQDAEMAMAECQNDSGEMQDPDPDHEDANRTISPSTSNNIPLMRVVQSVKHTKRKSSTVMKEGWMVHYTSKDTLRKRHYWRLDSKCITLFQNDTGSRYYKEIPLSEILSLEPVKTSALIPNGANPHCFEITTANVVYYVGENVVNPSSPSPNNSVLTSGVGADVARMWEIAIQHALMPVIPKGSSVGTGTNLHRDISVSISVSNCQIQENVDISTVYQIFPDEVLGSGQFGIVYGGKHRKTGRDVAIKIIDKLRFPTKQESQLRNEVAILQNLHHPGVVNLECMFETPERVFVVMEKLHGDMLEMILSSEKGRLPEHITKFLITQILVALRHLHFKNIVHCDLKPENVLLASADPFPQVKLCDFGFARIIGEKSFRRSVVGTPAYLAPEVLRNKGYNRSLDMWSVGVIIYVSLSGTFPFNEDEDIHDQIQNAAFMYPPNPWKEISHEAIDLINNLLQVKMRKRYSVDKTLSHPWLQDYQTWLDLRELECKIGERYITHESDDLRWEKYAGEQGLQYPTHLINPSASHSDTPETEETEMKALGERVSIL
# Rad51 HR inh = blocks human Rad51 in homologous recombination | Q06609 | hRad51 DNA strand exchange, fluorescence dequenching | inhibition, % at 10 µM | hit rate 0.085% among 200,000;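 active = inhibition above 40% at the single screening dose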
#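 System: hRad51 filaments on single-stranded DNA; reagent: Fluorescein- and BHQ1-tagged 47-mer duplex; compound dosing: one concentration, 10 µM final; timing: filaments 15 min 37 °C, then compound 30 min; measured by: fluorescein emission 520 nm, excitation 485 nm; benchmarks: per-plate controls and blanks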
# CHOP inhibitor = blocks CHOP induction under ER stress; CHO-K1 CHOP-promoter luciferase, tunicamycin-induced, 15-18 h; inhibition, % at 10 µM; hit rate 3.8% among 220,000;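 active = compounds that reduced the stress-induced luciferase reporter signal by more than about 70% of percent inhibition, limit read from the data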
# Wee1 degr inh = blocks degradation of human Wee1 kinase; P30291; HeLa Luc-Wee1K328M stability, luciferase luminescence; 100% = proteasome inhibitor MG132 effect; reporter increase, % at 5 µM; hit rate 1.2% among 220,000;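 active = activation above the mean of all tested compounds plus 3 SD, set per screening run, cut at about 8.8% in these data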;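 note: cells exposed to compound for 20 h before luminescence read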
# Lmaj promast = reduces viability of Leishmania major promastigotes; resazurin fluorescence viability; inhibition, % at 10 µM; hit rate 9% among 200,000;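 note: promastigotes grown with compound for 44 hours at 28 °C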
# Numbers stand for hits; – = inactive; · = no result given. A selection: hits, their analogues and other compounds. The true share with any hit is near 12%. Cut-off read from the data, not from the text of the source, unless noted: active = inhibition above about 50%; inactive = the rest.
SMILES,Arbovirus inh,PKD1 inh,Rad51 HR inh,CHOP inhibitor,Wee1 degr inh,Lmaj promast
O=S(=O)(c1ccc2c(c1)OCCO2)N1CCC(n2cnc3cc(F)ccc32)CC1,–,–,–,–,–,68.7
FC(F)Sc1ccc(NC(=S)NC2CCCCC2)cc1,–,–,–,95,–,–
O=C(CCl)Nc1nc(-c2ccco2)c(-c2ccco2)s1,–,–,–,–,–,69
COc1ccc(NS(=O)(=O)c2cc(NC(=O)c3cnccn3)ccc2OC)cc1Br,–,–,–,–,–,95
Cc1cccc(NC(=O)NCCc2c[nH]c3ccccc23)c1,–,–,–,–,–,89
COc1cccc(/C=C/C(=O)OCC(=O)Nc2ccc(Cl)c(S(=O)(=O)N(C)C)c2)c1OC,–,–,·,–,–,–
CC(=O)Oc1ccc(C(=O)Nc2cc(NC(=O)c3ccc(OC(C)=O)cc3)cc(C(=O)NC(C)(C)C)c2)cc1,–,–,–,–,–,–
O=C(NNC(=O)c1cc(-c2cccnc2)nc2ccccc12)Nc1ccc(Cl)cc1,–,–,–,–,–,–
Cc1ccc(C)c(-c2csc(N)c2C(=O)OC(C)C)c1,–,–,–,80,–,–
CCCOc1ccc(/C=N/Nc2ccccc2[N+](=O)[O-])c(O)c1,–,–,–,–,–,–
O=C1CC(C(=O)Nc2ccc(Cl)cc2[N+](=O)[O-])C2(CCCCC2)O1 (stereo unspecified),–,–,–,–,–,–
O=C(CCC(=O)N(CC(=O)NC1CCCC1)Cc1cccs1)Nc1nccs1,–,–,–,–,–,–
O=C(Cn1cc(C(F)(F)F)cc(Cl)c1=O)Nc1cc(Cl)cc(Cl)c1,–,–,–,–,–,–
O=C(O)c1ccccc1C(=O)NCc1cccnc1,–,–,–,–,–,–
CCOC(=O)c1c(-c2ccc(OC)c(OC)c2)csc1NC(=O)C1CCCO1 (stereo unspecified),–,–,–,–,–,100
C/C(CC(=O)Nc1ccc2c(c1)OCO2)=N\NC(=O)C(c1ccccc1)c1ccccc1,–,–,–,–,–,–
Oc1ccccc1CN(Cc1ccco1)CC(O)COCc1ccc(Cl)cc1 (stereo unspecified),–,–,·,84,–,–
O=C(NNC(=S)NC(=O)c1ccco1)c1ccc(NC(=O)c2ccccc2)cc1,–,–,–,–,–,96
CNC(=S)N(Cc1cccs1)Cc1cc2cc(OC)ccc2[nH]c1=O,–,–,–,–,–,–
S=C(NCCc1ccccc1)N1CCc2ccccc2C1,–,–,–,–,–,78
CCOc1ccc(S(=O)(=O)N2CCN(c3ccccc3)CC2)c2cccnc12,–,–,–,–,–,–
COc1cc(OC)c(C(=O)Nc2cccc(C(C)=O)c2)cc1OC,–,–,–,–,–,–
CCCN1CCN(C(=S)Nc2ccc(SC(F)F)cc2)CC1,–,–,–,–,–,90.5
CN(C)C(=O)C12CCC(C)(c3nc4ccccc4nc31)C2(C)C (stereo unspecified),–,–,–,–,–,–
Cc1nc2ccc(NC(=S)N3CCN(c4ccccn4)CC3)cc2nc1C,–,–,–,–,9.0,–
SMILES,Arbovirus inh,PKD1 inh,Rad51 HR inh,CHOP inhibitor,Wee1 degr inh,Lmaj promast
CC(C)N1CC2=C(OC(N)=C(C#N)C2c2cccnc2)/C(=C/c2cccnc2)C1 (stereo unspecified),–,–,–,–,–,–
CCCCN=Cc1c(C)[nH]n(-c2ccccc2)c1=S,–,–,–,–,–,–
COc1cccc(-n2c(=O)n(Cc3ccccc3)c(=O)c3[nH]cnc32)c1C,·,·,–,–,–,·
COc1ccccc1/C=C/C(C)=O,–,–,–,–,–,–
CC1CN(c2ccc(C(F)(F)F)cc2[N+](=O)[O-])CCN1S(C)(=O)=O (stereo unspecified),–,–,–,–,–,76.5
CCCCOc1ccc(C(=O)CCN2CCCCC2)cc1,–,–,–,–,–,92
NNc1nc2ccc(F)cc2s1,–,–,–,–,–,96
CCCOc1ccc(C(=O)NNC(=S)NC(=O)c2cc(-c3ccc(Cl)cc3)nc3ccccc23)cc1,–,–,–,72,–,–
COc1cccc(-c2nnc(SCC3CNC(=O)O3)n2-c2ccc(Cl)cc2)c1 (stereo unspecified),–,–,–,–,–,–
COC(=O)[C@@]1(Cc2ccc(OC)cc2)[C@H]2c3cc(C(=O)N4CCCC4)n(CCSCCO)c3C[C@H]2CN1C(=O)c1ccccc1,–,–,–,–,–,50.9
O=C(Nc1ccccn1)c1ccc([N+](=O)[O-])o1,–,–,·,–,–,99.4
COc1cccc(C(=O)NC(C)c2ccc(Br)cc2)c1 (stereo unspecified),–,–,–,–,–,60.5
